Series [1] deals with Mus musculus. The experiment in a line: Analgesic activity in Swiss albino mouse at 20 mg/kg, po assessed as reaction time after 60 mins by hot plate method. The class given is functional. A digest of the protocol: (§1)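 Swiss albino mice of both sexes (25–30 g), kept at 22 °C on a 12 h light/dark cycle, in groups of five. Given 20 mg/kg orally as an aqueous suspension; aspirin reference at 20 mg/kg orally. Hot plate at 53 °C. Reaction time (placement to hind-paw licking or jumping) was taken before dosing and at 15, 30, 60 and 90 min; 60 s cut-off.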
(In general: In hot-plate and tail-flick tests a longer latency is read as antinociception.)

Series [2] has as its system Mus musculus. The experiment in a line: Analgesic activity in Swiss albino mouse at 20 mg/kg, po assessed as reaction time after 90 mins by hot plate method. The class given is functional. A digest of the protocol: as §1
For series [3], the system named is Mus musculus. The experiment in a line: Analgesic activity in Swiss albino mouse at 20 mg/kg, po assessed as reaction time after 30 mins by hot plate method. The class given is functional. The method, boiled down:
as §1

A further series relates to Salmonella typhi. In words: Antibacterial activity against Salmonella typhi AE 14612 after 48 hrs by disc diffusion method. The class given is functional, Salmonella enterica subsp. enterica serovar Typhi. The note with it: Salmonella enterica, read-out: MIC. A general note: Agar diffusion results depend on both activity and mobility in agar.
For series [4], the system named is Rattus norvegicus. In words: Antiinflammatory activity against carrageenan-induced albino rat hind paw edema model assessed as edema rate at 15 mg/kg, po administered 1 hr before carrageenan challenge measured after 1 hr. The class given is functional. A digest of the protocol:
(§2)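 Albino rats of both sexes were fasted 18 h, five per group. Dosing was 15 mg/kg orally as an aqueous suspension (tween-80/water vehicle), 1 h before subplantar 0.1 mL 1% w/v carrageenin in the left hind paw. Paw volume was measured by mercury plethysmometer before injection, then hourly for 4 h. Edema rate = (Vt − Vo)/Vo.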
(In general: The carrageenan paw model is a standard test of acute inflammation.)

The subject of series [5] is Rattus norvegicus. In words: Antiinflammatory activity against carrageenan-induced albino rat hind paw edema model at 15 mg/kg, po administered 1 hr before carrageenan challenge measured after 1 hr relative to indomethacin. The class given is functional.
Series [6] deals with Rattus norvegicus. In words: Antiinflammatory activity against carrageenan-induced albino rat hind paw edema model at 15 mg/kg, po administered 1 hr before carrageenan challenge measured after 2 hrs relative to indomethacin. The class given is functional.
The next series has as its system Bacillus cereus. The experiment in a line: Antibacterial activity against Bacillus cereus BTCC19 after 48 hrs by disc diffusion method. The class given is functional. A digest of the protocol:
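Disc diffusion on nutrient agar. Compounds were dissolved in DMF at 1 mg/mL, applied per disc. Inhibition zones (mm) were read after 48 h at 28 °C. DMF alone was the negative control; ampicillin was the reference.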

Another series relates to Shigella dysenteriae. In words: Antibacterial activity against Shigella dysenteriae AE 14396 after 48 hrs by disc diffusion method. The class given is functional. The settings on record: read-out: MIC.
The test system of series [7] is Rattus norvegicus. The experiment in a line: Antiinflammatory activity against carrageenan-induced albino rat hind paw edema model at 15 mg/kg, po administered 1 hr before carrageenan challenge measured after 3 hrs relative to indomethacin. The class given is functional.
Series [8] has as its system Rattus norvegicus. The experiment in a line: Antiinflammatory activity against carrageenan-induced albino rat hind paw edema model assessed as edema rate at 15 mg/kg, po administered 1 hr before carrageenan challenge measured after 4 hrs. The class given is functional. The method, boiled down:
as §2

For another series, the system named is Fusarium equiseti. In words: Antifungal activity against Fusarium equiseti (Corda) Sacc after 48 hrs by poisoned-food technique. The class given is functional. On the set-up: concentration or dose not given beside the values.
Series [9] concerns Rattus norvegicus. In words: Antiinflammatory activity against carrageenan-induced albino rat hind paw edema model assessed as edema rate at 15 mg/kg, po administered 1 hr before carrageenan challenge measured after 2 hrs. The class given is functional. A digest of the protocol:
as §2

Series [10] deals with Rattus norvegicus. In words: Antiinflammatory activity against carrageenan-induced albino rat hind paw edema model assessed as edema rate at 15 mg/kg, po administered 1 hr before carrageenan challenge measured after 3 hrs. The class given is functional. The method, boiled down:
as §2

Series [11] relates to Rattus norvegicus. In words: Antiinflammatory activity against carrageenan-induced albino rat hind paw edema model at 15 mg/kg, po administered 1 hr before carrageenan challenge measured after 4 hrs relative to indomethacin. The class given is functional.
The test system of series [12] is Rattus norvegicus. In words: Gastrointestinal toxicity in carrageenan-induced albino rat hind paw edema model assessed as induction of ulcerogenicity at 15 mg/kg, po. The class given is organism-based. The arrangement: dose 15 mg/kg, route oral. The note with it: in vivo.

Structures are written as SMILES.

These results are taken from ChEMBL document CHEMBL1144212, “Design and synthesis of 3-pyrazolyl-thiophene, thieno[2,3-d]pyrimidines as new bioactive and pharmacological activities” (Bioorg Med Chem Lett, 2008).

For the compound `CC(=O)Oc1ccccc1C(=O)O` [ASPIRIN], the figures for the Activity with Mus musculus [1], in the series with Mus musculus [2] and with Mus musculus [3] were 6.56 s, 7.78 s and 6.66 s, respectively.
Consider `CCOC(=O)c1sc(N)c(C(=O)NNc2nc(C)cs2)c1C`, for which the zone of inhibition came out at 29 µg/mL in the series with Salmonella typhi, 31 mm in the series with Bacillus cereus and 28 µg/mL with Shigella dysenteriae. Moreover, the Activity in the series on Rattus norvegicus [4] was -45.14%; in the series with Rattus norvegicus [5] it was 127.23%; in the series on Rattus norvegicus [6], 93.42%; with Mus musculus [1] it was 6.46 s; with Rattus norvegicus [7], 75.99%; with Rattus norvegicus [8] it was -26.53%. The Activity in the series with Mus musculus [2] is 4.7 s; in the series on Rattus norvegicus [9], -37.17%; in the series on Rattus norvegicus [10], -25.33%; in the series on Mus musculus [3] it was 6.68 s; with Rattus norvegicus [11] it was 64.52%. Moreover, the inhibition (commonly the percentage by which the read-out fell short of the control) with Fusarium equiseti is 43.8%.
As to `CCOC(=O)c1sc(N)c(C(=O)NNC(N)=S)c1C`, the zone of inhibition was 28 µg/mL in the series on Salmonella typhi, 20 mm with Bacillus cereus and 13 µg/mL in the series with Shigella dysenteriae. The Activity in the series on Rattus norvegicus [4] is listed as 36.56%; with Rattus norvegicus [5], 103.04%; in the series on Rattus norvegicus [6] it was 93.52%; in the series on Mus musculus [1] it was 5.74 s; in the series on Rattus norvegicus [7] it was 88.21%; in the series on Rattus norvegicus [8], -34.62%. Besides, the Activity in the series on Mus musculus [2] was 6.14 s; in the series with Rattus norvegicus [9], -37.21%; in the series on Rattus norvegicus [10], -29.4%; in the series with Mus musculus [3], 5.44 s; with Rattus norvegicus [11] it was 84.19%. For the same compound, in the series on Fusarium equiseti, the inhibition stood at 28%.
In the case of `CCOC(=O)c1sc(N)c(C(=O)n2nc(C)cc2C)c1C`, the Activity with Rattus norvegicus [4] is listed as 2.58%; in the series on Rattus norvegicus [5], -7.27%; with Rattus norvegicus [6], 19.8%; in the series on Rattus norvegicus [12], “Non-toxic”; with Mus musculus [1], 7.62 s; in the series on Rattus norvegicus [7], 25.38%. Further, the Activity in the series on Rattus norvegicus [8] is -0.25%; in the series with Mus musculus [2], 9.78 s; in the series on Rattus norvegicus [9], 7.88%; in the series with Rattus norvegicus [10] it was 8.46%; in the series with Mus musculus [3], 7.72 s; in the series on Rattus norvegicus [11], 0.61%.
As to `CCOC(=O)c1sc(NC(C)=O)c(C(=O)OCC)c1C`, the zone of inhibition in the series on Salmonella typhi was 11 µg/mL; with Bacillus cereus, 11 mm; in the series on Shigella dysenteriae, 14 µg/mL. Moreover, the Activity in the series on Rattus norvegicus [4] was -15.03%; in the series on Rattus norvegicus [5], 42.36%; with Rattus norvegicus [6] it was 30.44%; with Mus musculus [1], 5.96 s; with Rattus norvegicus [7] it was 0.12%; with Rattus norvegicus [8], -5.2%. Moreover, the Activity with Mus musculus [2] is 6.08 s; in the series with Rattus norvegicus [9] it was -12.11%; in the series with Rattus norvegicus [10], -4%; in the series on Mus musculus [3], 7.34 s; in the series on Rattus norvegicus [11], 12.65%. Also, the inhibition in the series with Fusarium equiseti turned out to be 36.3%.
In the case of `CCOC(=O)c1sc(N)c(C(=O)NN)c1C`, the Activity is recorded as -13.43% in the series with Rattus norvegicus [4]; 37.85% with Rattus norvegicus [5]; 22.22% with Rattus norvegicus [6]; “Non-toxic” in the series with Rattus norvegicus [12]; 6.2 s in the series with Mus musculus [1]; 29.4% in the series on Rattus norvegicus [7]. Besides, the Activity in the series with Rattus norvegicus [8] was -13.32%; in the series with Mus musculus [2], 7.86 s; with Rattus norvegicus [9] it was -8.84%; with Rattus norvegicus [10], -9.8%; with Mus musculus [3], 6.12 s; in the series on Rattus norvegicus [11] it was 32.39%. For the same compound, the zone of inhibition in the series with Bacillus cereus was 10 mm; in the series with Shigella dysenteriae it was 6 µg/mL. Moreover, in the series with Fusarium equiseti, the inhibition was determined as 29.3%.
On to `CCOC(=O)c1sc(N)c(C(=O)NNC=O)c1C`, for which the zone of inhibition in the series on Salmonella typhi is 34 µg/mL; with Bacillus cereus, 33 mm; with Shigella dysenteriae, 30 µg/mL. Moreover, the Activity is on record as -51.18% with Rattus norvegicus [4]; 144.25% with Rattus norvegicus [5]; 96% in the series with Rattus norvegicus [6]; 6.9 s in the series on Mus musculus [1]; 88.75% with Rattus norvegicus [7]; -31.32% in the series on Rattus norvegicus [8]. Besides, the Activity in the series with Mus musculus [2] is reported as 4.84 s; in the series on Rattus norvegicus [9], -38.2%; in the series on Rattus norvegicus [10] it was -29.58%; with Mus musculus [3], 6.08 s; in the series with Rattus norvegicus [11], 76.17%. In addition, the inhibition with Fusarium equiseti is 65.6%.
`CCOC(=O)c1sc2[nH]c(=S)n(N)c(=O)c2c1C`: the values for the zone of inhibition in the series on Salmonella typhi, in the series on Bacillus cereus and in the series on Shigella dysenteriae were 17 µg/mL, 19 mm and 18 µg/mL, respectively. The Activity is reported as -30.19% in the series with Rattus norvegicus [4]; 85.09% with Rattus norvegicus [5]; 36.54% with Rattus norvegicus [6]; 7.24 s in the series on Mus musculus [1]; 31.74% with Rattus norvegicus [7]; -24.67% in the series with Rattus norvegicus [8]. Besides, the Activity is listed as 7.16 s with Mus musculus [2]; -14.54% in the series on Rattus norvegicus [9]; -10.58% with Rattus norvegicus [10]; 6.6 s in the series with Mus musculus [3]; 59.99% with Rattus norvegicus [11]. In the series with Fusarium equiseti, this compound returned an inhibition of 47.6%.
As for `CCOC(=O)c1sc2nc(C)n(N)c(=O)c2c1C`, the zone of inhibition in the series on Salmonella typhi amounted to 15 µg/mL; in the series with Bacillus cereus it was 15 mm; in the series with Shigella dysenteriae it was 7 µg/mL. Also, the Activity is recorded as -29.82% in the series on Rattus norvegicus [4]; 84.05% with Rattus norvegicus [5]; 45.06% in the series with Rattus norvegicus [6]; 5.04 s in the series with Mus musculus [1]; 43.95% in the series on Rattus norvegicus [7]; -15.24% with Rattus norvegicus [8]. The Activity is recorded as 6.7 s in the series on Mus musculus [2]; -17.93% with Rattus norvegicus [9]; -14.65% in the series with Rattus norvegicus [10]; 6.46 s with Mus musculus [3]; 37.06% with Rattus norvegicus [11]. Moreover, the inhibition in the series on Fusarium equiseti amounted to 37.5%.
For `CC1(C)S[C@@H]2[C@H](NC(=O)[C@H](N)c3ccccc3)C(=O)N2[C@H]1C(=O)O` [AMPICILLIN], the zone of inhibition with Salmonella typhi stood at 24 µg/mL; in the series on Bacillus cereus it was 21 mm; in the series on Shigella dysenteriae it was 30 µg/mL.
Regarding `CCOC(=O)c1sc(N)c(C(=O)N/N=C/c2ccc(OC)cc2)c1C`, the zone of inhibition in the series with Salmonella typhi amounted to 12 µg/mL; with Bacillus cereus, 10 mm. Also, the Activity in the series on Rattus norvegicus [4] is reported as -14.4%; in the series with Rattus norvegicus [5], 40.59%; with Rattus norvegicus [6], 3.82%; in the series with Mus musculus [1], 7.72 s; in the series with Rattus norvegicus [7], 11.73%; in the series on Rattus norvegicus [8] it was -13.29%. Also, the Activity is reported as 9.06 s in the series on Mus musculus [2]; -1.52% with Rattus norvegicus [9]; -3.91% with Rattus norvegicus [10]; 6.42 s with Mus musculus [3]; 32.32% in the series with Rattus norvegicus [11]. The inhibition with Fusarium equiseti was 28%.
